Source: PubChem BioAssay (several laboratories)
Sampled rows, rich in hits. Any-hit rate of the full collection: about 2.5%.
MC4R antag cAMP = MC4R antagonists of cAMP signaling, primary screen, cell-based, TR-FRET, antagonist arm of biased-ligand search; Melanocortin receptor 4 (Homo sapiens), P32245; MC4R-expressing cells, MTII-stimulated cAMP, LANCE TR-FRET; inhibition, % at 6.5 µM; 0.48% of 360,000 active; AID 540295, 2011;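 active = inhibition above its plate's cutoff, the mean of tested wells on that plate plus 3 SD, cut at about 29% in these data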;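 also: 0% = Melanotan II alone and 100% = Melanotan II plus saturating MCL0020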
Target sequence (P32245 whole entry, looked up): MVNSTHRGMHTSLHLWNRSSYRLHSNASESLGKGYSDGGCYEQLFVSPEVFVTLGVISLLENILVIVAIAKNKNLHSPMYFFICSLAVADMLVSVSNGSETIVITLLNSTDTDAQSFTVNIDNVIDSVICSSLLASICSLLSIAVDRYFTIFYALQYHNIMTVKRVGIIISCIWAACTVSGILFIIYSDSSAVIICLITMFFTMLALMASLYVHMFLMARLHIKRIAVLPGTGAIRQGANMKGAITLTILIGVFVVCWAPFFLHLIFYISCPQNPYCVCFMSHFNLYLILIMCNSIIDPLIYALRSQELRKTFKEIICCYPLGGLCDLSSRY
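Assay system: human MC4R-expressing U2OS cells; reagent: Melanotan II stimulation of cells; dosing: 6.5 µM single dose; timing: compound 30 min, challenge 1 h, detection 1 h; signal: TR-FRET cAMP assay; replicates: one well per compound, no replicates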
NALP1 yeast inh = NALP1 inflammasome inhibitors in reconstituted yeast, colorimetric, S. cerevisiae, triplicate retest; inhibition, % at 10 µM; S. cerevisiae NALP1/ASC/caspase-1 growth, X-gal OD620, 72 h; 0.61% of 280,000 active; in the data active = inhibition mostly above about 24%, no sharp cut-off; inactive = mostly below about 32%
Tb MetRS inh = T. brucei MetRS inhibitors, primary screen, biochemical, luminescence; purified T. brucei MetRS, ATP depletion, Kinase-Glo luminescence; inhibition, % at 11.9 µM; 0.4% of 360,000 active;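 active = inhibition above a per-plate cutoff of the control wells' mean inhibition plus 3 SD, cut at about 5.5% in these data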;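 also: 0% = DMSO wells median and 100% = median of wells with control inhibitor compound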
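Dosing: 11.9 µM single point; system: parasite MetRS enzyme; technique: luminescence of leftover ATP; times: 15 min enzyme-compound preincubation, 2 h reaction, 10 min detection, 25 °C; replicates: each compound tested once; read-out basis: percent inhibition relative to median high and low control wells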
MC4R ag barr = MC4R agonists recruiting beta-arrestin, primary screen, cell-based, luminescence, agonist arm of biased-ligand search; Melanocortin receptor 4 (Homo sapiens), P32245; U2OS MC4R beta-arrestin complementation; percent of melanotan II response, DMSO zero; activation, % at 8.9 µM; 0.98% of 360,000 active; AID 540308, 2011;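 active = activation above a per-plate cutoff, the mean activation of sample wells on that plate plus 3 SD, cut at about 8% in these data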
NLRP3 yeast inh = NALP3 inflammasome inhibitors in reconstituted yeast, primary screen, luminescence, uHTS; Yeast reconstituted NLRP3/ASC/caspase-1, beta-gal luminescence, 24 h; inhibition, % at 10 µM; 0.39% of 330,000 active;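 active = inhibition of 50% or more; inactive = inhibition below 50%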;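 also: plate controls were induced DMSO wells for no effect and uninduced yeast grown without galactose for full effect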
Bfl-1 A1 inh = caspase 3/7 activation in MEF A1-2A-BIM cells, primary screen, A1 inhibitor project, cell-based, luminescence, HTS | caspase activation, % (test concentration not listed) | 0.066% of 330,000 active | Caspase-Glo 3/7 luminescence, 3 h; percent of clofoctol response, vehicle zero;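 active = over half of replicate activation scores above 10%, or exactly half above 10 with the replicate mean above 10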
cAMP nonselect = nonselective cAMP signaling inhibitors, parental cells, counter-screen for MC4R biased antagonist project, cell-based, TR-FRET, U2OS, forskolin, triplicate; shares compounds with MC4R antag cAMP; LANCE TR-FRET; inhibition, % at 6.5 µM; 26% of 1,600 active; AID 602193, 2012;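 active = mean inhibition over triplicates above the low-control well mean plus 3 SD, set per campaign, cut at about 13% in these data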;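 also: signal is single emission at 671 nm which falls as cellular cAMP rises; 0% = forskolin-stimulated wells and 100% = buffer without forskolin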
MC4R antag conf = MC4R cAMP antagonists, retest, confirmation, cell-based, TR-FRET; shares compounds with MC4R antag cAMP; 27% of 1,600 active; MC4R-expressing cells, MTII-stimulated cAMP; AID 602195, 2012; inhibition, % at 6.5 µM; in the data active = inhibition above about 29%;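 also: 0% = agonist stimulated wells alone and 100% = agonist stimulated wells plus saturating reference antagonist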
Numbers without * were called inactive; . = no result shown.

SMILES	MC4R antag cAMP	NALP1 yeast inh	Tb MetRS inh	MC4R ag barr	NLRP3 yeast inh	Bfl-1 A1 inh	cAMP nonselect	MC4R antag conf
CNc1nc(N/N=C/c2cc([N+](=O)[O-])ccc2F)nc(Nc2ccccc2)n1	46.6*	.	0.1	-0.9	.	.	18.9*	61.6*
CCOC(=O)c1cc(-c2cccc(O)c2)oc1C	.	.	-0.5	.	.	.	.	.
Clc1cccc(Cc2c(-c3ccccc3)nc3ccc(Cl)cn23)c1	.	.	0.2	.	.	.	.	.
CC(=O)Nc1ccc(OCC(O)Cn2c(CO)nc3ccccc32)cc1 (stereo not drawn)	31.5*	-1.6	0.2	-0.3	18.4	-0.6	-0.4	8.3
Cc1cc(N2CCN(C)CC2)nc(=S)[nH]1	29.0*	-0.7	1.2	-1.5	8.2	-0.6	0.4	-4.3
COc1cc(/C=N/NC(=O)c2cccnc2)ccc1OS(=O)(=O)c1ccc(C)cc1	28.8*	7.4	-0.4	-1.2	9.4	-0.7	1.6	5.4
Clc1cccc(Oc2ncccn2)c1	31.4*	27.4	-0.4	1.4	18.9	1.0	2.3	0.1
Cc1nc(SC(C)C(=O)Nc2c(C)n(C)n(-c3ccccc3)c2=O)nc(C)c1C (stereo not drawn)	5.3	.	-0.4	0.1	0.9	0.8	.	.
COc1cc(-c2cnc3c(NC=O)cc(-c4cccnc4)cn23)cc(OC)c1OC	-53.4	.	-0.3	1.1	.	.	.	.
CC(=O)CSc1nc(-c2cccs2)c(C#N)c(=O)[nH]1	46.1*	36.3*	-0.3	0.9	7.2	.	35.8*	59.7*
Cc1ccc(/C=N/NC(=O)CCCOc2ccc(Cl)cc2Cl)cc1	-5.3	29.9	2.5	4.5	22.3	0.0	.	.
CC1(C)CC[C@]2(C(=O)O)CC[C@]3(C)C(=CC[C@@H]4[C@@]5(C)CC[C@H](O)C(C)(C)[C@@H]5CC[C@]43C)[C@@H]2C1	8.9	.	-1.1	0.8	15.7	1.0	.	.
COc1ccc(CN2CCN(S(=O)(=O)c3ccc(NC(C)=O)cc3)CC2)c(OC)c1OC	30.7*	16.6	-0.2	1.4	16.9	-0.6	0.5	8.7
CCCCCn1c(=O)[nH]c2cc(C(=O)N3CCN(c4ccc(C(C)=O)cc4)CC3)ccc2c1=O	-1.1	22.3	-0.9	1.6	14.4	-0.1	.	.
CCOC(=O)c1ccccc1NC(=O)COC(=O)C(CC)Oc1ccccc1 (stereo not drawn)	4.7	.	-0.1	1.3	.	.	.	.
CC1(C(=O)NCCc2c[nH]c3ccccc23)CCN1CC1CCCCC1 (stereo not drawn)	6.3	.	0.1	4.9	.	.	.	.
COC(=O)c1cc(C(=O)NCc2ccccc2)c(=O)[nH]c1C	30.3*	13.1	-0.3	0.0	7.0	-0.6	2.8	7.4
Cc1ccc(NC(=O)c2cc(NC(=O)c3ccco3)ccc2N2CCOCC2)cc1	-1.5	24.9	-0.7	-0.7	14.2	-0.1	.	.
O=C1CCCN1C(=O)CSc1nnnn1-c1ccccc1	13.8	.	-0.3	-1.1	20.0	0.6	.	.
Brc1cc(-c2ccccc2)nc(-c2ccccc2)n1	35.7*	.	0.3	-2.2	15.3	-0.5	18.5*	36.4*
CC1(c2ccccc2)NC(=O)N(CC#N)C1=O (stereo not drawn)	9.5	-45.0	-0.3	-3.1	4.0	0.1	.	.
O=C(Oc1ccccc1C(=O)Nc1ccccc1)c1ccc(Br)c([N+](=O)[O-])c1	35.8*	30.1	-0.3	-1.0	46.7	-0.3	11.8	18.2
C/C(=N\Nc1nccnc1Cl)c1ccc(O)c(C)c1	11.6	4.2	-1.5	-0.1	19.4	-3.2	.	.
CC(=O)c1ccc2ccccc2c1OC(=O)c1ccncc1	2.7	.	-0.1	-1.7	.	.	.	.
C(=NN=C(NN=Cc1cccs1)NN=Cc1cccs1)c1cccs1	-2.1	.	-0.2	0.8	.	.	.	.
SMILES	MC4R antag cAMP	NALP1 yeast inh	Tb MetRS inh	MC4R ag barr	NLRP3 yeast inh	Bfl-1 A1 inh	cAMP nonselect	MC4R antag conf
CCc1nnc(NS(=O)(=O)c2ccc(N/C=C\C(=O)c3cccc(OC)c3)cc2)s1	33.8*	-4.4	0.1	-2.0	11.2	-0.3	1.7	9.1
C[C@@H]1CN(Cc2nc(Cc3ccccc3F)no2)C[C@H](C)O1	32.7*	-23.1	-0.7	0.8	-5.7	-0.4	-3.5	-12.9
COc1ccc(C(CC(=O)c2ccc(C)cc2)C(C#N)C#N)cc1OC (stereo not drawn)	29.6*	16.3	-0.5	0.8	24.9	0.2	5.3	5.2
O=C(Cn1ncc(Cl)c(Cl)c1=O)NC1CCCCC1	47.2*	.	0.2	-0.9	18.8	-0.5	28.9*	72.0*
CCOCc1c(C(=O)NCc2ccccc2CN2CCCC2)oc2ccccc12	16.9	.	-0.1	-0.2	29.1	-0.8	.	.
CCOc1ccc2nc(N3C(=O)CNC3=S)sc2c1	-9.4	.	0.6	-3.9	19.7	-3.5	.	.
O=C(c1ccco1)N1CCN(c2ncnc3scc(-c4ccc(Cl)cc4)c23)CC1	30.5*	.	-0.3	4.0	.	.	-3.5	6.1
O=c1[nH]cc(O)c(=O)[nH]1	-1.0	9.1	-0.4	-0.4	12.9	0.1	.	.
Cc1nc2c(sc3nc(N4CCOCC4)c4c(c32)CC(C)(C)OC4)c(-c2ccccc2)c1C(=O)O	40.4*	3.8	0.2	-0.2	16.9	0.6	11.9	20.3
Cc1ccc(SCCNC(=S)Nc2ccc(C)cc2C)cc1	-0.8	16.4	0.3	-2.6	7.1	0.2	.	.
CSc1ccc(CN2CCCC(N3CCN(c4ccccc4)CC3)C2)cc1 (stereo not drawn)	-1.7	8.1	-1.6	2.4	33.2	0.7	.	.
O=C(CSc1c2c(nc3cc(Cl)ccc13)CCCC2)NCCN1CCOCC1	29.6*	0.9	0.2	-2.5	9.0	-0.7	3.1	23.6
CCOC(=O)C(C)(C)N(Cc1cccc(C)c1)S(=O)(=O)c1ccc(Cl)c([N+](=O)[O-])c1	53.5*	15.9	-0.1	0.8	23.9	1.4	26.2*	63.3*
C=CCn1nnnc1-c1cccc(Cl)c1	34.5*	-26.6	0.3	-0.3	-6.3	0.6	4.5	4.5
